Laboratory results from article PMC11486593 (Biochimica et biophysica acta. General subjects, 2024).

Columns and labels:
[1] = system: SAG-induced AP activity in C3H10T1/2 cells; experiment: C3H10T1/2 cell-based assay, inhibition of SAG-induced alkaline phosphatase; design: species or system murine; conditions: for Inhibition of SAG-induced AP: C3H10T1/2 cells, SAG at EC50 (100 nM), 5 days; for Cytotoxicity in C3H10T1/2 cells: inferred from lack of effect in the SAG induction assay
Method in brief: (§1)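 C3H10T1/2 murine embryonic fibroblasts, stimulated for 5 days with an agonist at its EC50 (human ShhN N-terminal domain, residues 24–197, at 2 μg/ml; or Smoothened agonist SAG at 100 nM), with or without the test compound in dose response. Alkaline phosphatase activity is measured as the marker of pathway activation. IC50 is obtained by non-linear regression.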

ShhN protein = ShhN protein (Homo sapiens, UniProt Q15465); experiment: Protein thermal shift assay; assay type: binding; conditions: ShhN 1–2 μM; compounds 1.56 to 50 μM
Method in brief: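 Differential scanning fluorimetry uses human ShhN (residues 24–197, 1–2 μM final) mixed with the kit's thermal shift buffer and dye, held on ice, with or without the test compound at 1.56–50 μM. Melt runs at a continuous ramp of […] from 25°C to 97.5°C. ΔTm is the difference in transition midpoint with versus without compound.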

[2] = system: ShhN-induced Gli1 and Ptch1 mRNA in C3H10T1/2 cells; experiment: qRT-PCR for Gli1 and Ptch1 in C3H10T1/2 cells, ShhN-mediated induction; assay type: cell-based, mouse; conditions: 5 days; for Inhibition of ShhN-induced GLI1 and Ptch1 mRNA: 50 μM for compounds 4, 21 and 24, 10 μM for robotnikinin; for Decrease of ShhN-mediated induction of Gli1 and Ptch1 compared to ShhN treatment alone: 50 μM compound
[3] = system: SAG-induced Gli1 and Ptch1 mRNA in C3H10T1/2 cells; experiment: qRT-PCR for Gli1 and Ptch1 in C3H10T1/2 cells, SAG-mediated induction; assay type: cell-based, mouse; conditions: 5 days, 50 μM for compounds 4, 21 and 24, 10 μM for robotnikinin
[4] = system: ShhN-induced AP activity in C3H10T1/2 cells; experiment: C3H10T1/2 cell-based assay, inhibition of ShhN-induced alkaline phosphatase; design: species or system murine; conditions: dose response, 5 days
Method in brief: as §1

ShhN/heparin binding = ShhN/heparin binding (Homo sapiens, UniProt Q15465); experiment: Solid-phase ShhN/heparin binding assay; conditions: for ShhN/flu-heparin binding IC50 of known compounds: compounds known to bind Shh, heparin binding domains or heparin, Fig. 3B
C3H10T1/2 cells = experiment: Induction of AP activity in C3H10T1/2 cells by agonists; assay type: cell-based, murine; conditions: read-out: EC50 for induction of AP activity, 5 days
Method in brief: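 C3H10T1/2 murine embryonic fibroblasts are cultured for 24 h, then exposed to varying concentrations of ShhN protein or SAG for 5 days. Alkaline phosphatase induction is read as the activation marker, and EC50 is fitted by non-linear regression. A ShhN dose-response curve is run on every plate as an internal control.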

Sequence of ShhN protein (Q15465 24-197): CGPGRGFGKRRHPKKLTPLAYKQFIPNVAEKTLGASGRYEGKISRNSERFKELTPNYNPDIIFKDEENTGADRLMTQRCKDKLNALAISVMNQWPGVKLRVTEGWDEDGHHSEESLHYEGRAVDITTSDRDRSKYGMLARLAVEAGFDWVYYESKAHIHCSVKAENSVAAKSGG
Sequence of ShhN/heparin binding (Q15465 24-197): as above

Row | SMILES | Inhibition of SAG-induced AP [1] | Tm shift (ΔTm) on binding to ShhN (ShhN protein) [°C] | Inhibition of ShhN-induced GLI1 and Ptch1 mRNA [2] | Inhibition of SAG-induced GLI1 and Ptch1 mRNA [3] | other results
1 | O=C(C[C@@H]1C/C=C/CCC(=O)O[C@H](c2ccccc2)CNC1=O)NCc1ccc(Cl)cc1 [Robotnikinin, reference compound] | not SAG-mediated AP induction | 0.85 | blocked | did not block | Block of ShhN-mediated AP induction [4]: able to block ShhN-; ShhN/flu-heparin binding IC50 of known compounds (ShhN/heparin binding): did not block binding
2 | O=C(NCCNC1CCCC1)c1cccs1 [Compound 24, N-[2-(Cyclopentylamino)ethyl] thiophene-2-carboxamide] | not SAG induction of AP | 0.85 | significantly blocked | did not decrease | Cytotoxicity in C3H10T1/2 cells [1]: not cytotoxic; Decrease of ShhN-mediated induction of Gli1 and Ptch1 compared to ShhN treatment alone [2]: 6–7 fold
3 | CNC1CCC(N(Cc2cccc(-c3ccncc3)c2)C(=O)c2sc3ccccc3c2Cl)CC1 (centres unmarked) [SAG] | – | – | – | – | EC50 (C3H10T1/2 cells): 0.1 µM
4 | CCc1ccc(C2=C/C(=C/c3ccco3)C(=O)O2)cc1 [Compound 4, (3Z)-5-(4-Ethylphenyl)-3-(furan-2-ylmethylidene) furan-2-one] | not SAG induction of AP | 1.58 | significantly blocked | did not decrease | Cytotoxicity in C3H10T1/2 cells [1]: not cytotoxic; Decrease of ShhN-mediated induction of Gli1 and Ptch1 compared to ShhN treatment alone [2]: 6–7 fold
5 | Cc1ccc(C(=O)Nc2ccc(S(=O)(=O)O)c3cc(S(=O)(=O)O)cc(S(=O)(=O)O)c23)cc1NC(=O)c1cccc(NC(=O)Nc2cccc(C(=O)Nc3cc(C(=O)Nc4ccc(S(=O)(=O)O)c5cc(S(=O)(=O)O)cc(S(=O)(=O)O)c45)ccc3C)c2)c1 [Suramin, reference compound] | – | 0.73 | – | – | Block of ShhN-mediated AP induction [4]: blocked
6 | Cc1cc(N)c2cc(NC(=O)Nc3ccc4nc(C)cc(N)c4c3)ccc2n1 [surfen, Surfen] | – | – | – | – | ShhN/flu-heparin binding IC50 of known compounds (ShhN/heparin binding): did not block binding
7 | O=C1NC(=S)N(c2ccc(F)cc2)C(=O)C1=Cc1ccco1 [Compound 7, 1-(4-Fluoro-phenyl)-5-furan-2-ylmethylene-2-thioxo-dihydro-pyrimidine-4,6-dione] | – | – | – | – | IC50 (ShhN/heparin binding): 17.5 µM
